Experimental findings from ChEMBL document CHEMBL1138555, “N-acylated and N,N'-diacylated imidazolidine-2-thione derivatives and N,N'-diacylated tetrahydropyrimidine-2(1H)-thione analogues: synthesis and antiproliferative activity” (Eur J Med Chem, 2009) are described below.

The assay has as its system Human immunodeficiency virus 1. Briefly: Antiviral activity against HIV1 in human MT4 cells assessed as prevention of virus-induced cytopathogenicity. It counts as functional, organism-based. Summed up: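 MT-4 cells, 1 × 10⁴ per well, with serial compound dilutions from a 100 mM DMSO stock. Infected with HIV-1 at 100 CCID50. Four-day incubation at 37 °C, then viable cells measured by MTT. Read-out is inhibition of virus-induced cytopathogenicity, assessed at non-cytotoxic concentrations.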

The source made the active and inactive calls. No cut-off for these calls is given here.

Take `COC(=O)/C(C#N)=C/N1CCNC1=S`: the result was inactive.
As for `COC(=O)/C(=C\N1CCNC1=S)C(C)=O`, the entry is “inactive”.
As for `CC(=O)/C(=C/N1CCNC1=S)C(=O)c1ccccc1`, the entry is “inactive”.
